Source: PubChem BioAssay
TAAR1 ag: agonists of human TAAR1 | Q96RJ0 | CHO RD-HGA16 TAAR1, Fluo-8 calcium fluorescence; vehicle wells 0%, saturating PEA agonist 100% | activation, % at 3 µM | 360,000 compounds, 0.99% hits | AID 624467;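 active = activation above the mean activation of all test compounds in the run plus 3 SD, cut at about 38% in these data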
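System: CHO-derived RD-HGA16 cells with stable Gα16 and human TAAR1. Times: 17-24 h plating, Fluo-8 75 min 37 °C, 30 min RT. Measured by: calcium-sensitive Fluo-8 signal, excitation 470-495, emission 515-575 nm. Read-out basis: % activation relative to PEA EC100 response. Control set: DMSO and PEA EC100. Repeats: no replicates (n 1).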
V1aR counter: activates human V1a receptor in oxytocin agonist counter-screen. 320,000 compounds, 0.25% hits. CHO-V1R cells, Fluo-8 calcium fluorescence, agonist mode; 0% DMSO, 100% 3 nM vasopressin. P37288. activation, % at 3 µM. AID 2797;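 active = activation above the mean activation of all tested compounds plus 3 SD, per screening run, cut at about 20% in these data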;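 also: signal is peak over basal fluorescence ratio across a 100 second FLIPR read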
OXTR agonist: agonists of human oxytocin receptor; activation, % at 3 µM; CHO-OTR cells, Fluo-8 calcium fluorescence; normalized: DMSO 0%, oxytocin 100%; P30559; 320,000 compounds, 0.32% hits; AID 2435;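 active = activation above the mean of all tested compounds plus 3 SD, cutoff set per screening run, cut at about 20% in these data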;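 also: peak over basal fluorescence ratio from a 100 s FLIPR kinetic read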
Target sequence (P30559 whole entry, looked up): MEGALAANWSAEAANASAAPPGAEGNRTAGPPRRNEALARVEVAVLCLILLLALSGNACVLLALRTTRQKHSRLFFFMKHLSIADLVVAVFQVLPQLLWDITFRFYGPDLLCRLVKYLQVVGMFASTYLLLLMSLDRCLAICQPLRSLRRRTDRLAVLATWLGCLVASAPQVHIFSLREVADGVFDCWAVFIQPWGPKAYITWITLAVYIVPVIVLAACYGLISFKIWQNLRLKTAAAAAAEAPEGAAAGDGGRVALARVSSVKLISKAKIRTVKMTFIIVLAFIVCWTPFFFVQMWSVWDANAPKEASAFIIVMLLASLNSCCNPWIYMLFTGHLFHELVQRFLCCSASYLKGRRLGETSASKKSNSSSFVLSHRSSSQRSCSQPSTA
OXTR potentiate: human OXTR potentiation; P30559; CHO-OTR cells, Fluo-8 calcium fluorescence, potentiator mode; 0% = oxytocin EC15, 100% = EC100; activation, % at 3 µM; 320,000 compounds, 0.061% hits; AID 2445;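 active = activation above that plate's cutoff, the mean activation of tested compounds plus 3 SD, cut at about 6.6% in these data, passing the limit was not always enough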;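 also: 100% uses oxytocin at 75 nM as the full agonist control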
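System: human OTR in CHO cells; Also added: sub-maximal oxytocin, roughly EC15; Timing: compound 6 min at room temperature before oxytocin, 100 s read; Technique: Fluo-8 intracellular calcium fluorescence, ex 470-495, em 515-575 nm; Controls: oxytocin EC15 low and EC100 high; Replication: singlicate.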
TAAR1 antagonist: antagonists of human TAAR1 | Q96RJ0 | CHO RD-HGA16 TAAR1, Fluo-8 calcium fluorescence, antagonist | inhibition, % at 3 µM | 360,000 compounds, 1.5% hits;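 active = inhibition above a per-plate cutoff, the mean inhibition of test compounds on that plate plus 3 SD, cut at about 49% in these data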;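 also: 0% = DMSO plus EC80 beta-PEA response and 100% = DMSO alone without agonist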
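Test system: hTAAR1-expressing CHO RD-HGA16 cells, Gα16-coupled; Probe or stimulus: EC80 β-phenethylamine stimulus; Compound dosing: single nominal final test compound concentration of 3 µM; Timing: 140 s kinetic read after compound, 140 s after agonist; Signal: Fluo-8 calcium-sensitive fluorescence; Measure: % inhibition of agonist calcium response; Controls: DMSO and EC80 PEA controls.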
Active calls of the source: *; / = no result shown. Most compounds without a hit are left out; they make up all but 2.3% or so of the library.

SMILES	TAAR1 ag	V1aR counter	OXTR agonist	OXTR potentiate	TAAR1 antagonist
CCCn1c(C(C)NC(=O)c2ccccc2)n[nH]c1=S (centres undefined)	5.2	8.9	0.5	-3.0	-20.7
CCOc1cc(N2CCOCC2)c(OCC)cc1NC(=O)c1oc2ccccc2c1C	0.1	-0.6	2.2	2.1	4.6
Cc1cc(C)cc(N2C(=O)CC(N(C(=O)c3ccco3)c3cc(C)cc(C)c3)C2=O)c1 (centres undefined)	10.7	-0.6	0.2	6.5	1.9
Cc1c(NC(=O)c2cc(-c3cccs3)nc3ccccc23)c(=O)n(-c2ccccc2)n1C	20.2	0.0	0.1	-10.5	46.3
O=C(N/N=C/C=C\c1ccccc1[N+](=O)[O-])c1cc(-c2ccc3ccccc3c2)n[nH]1	2.5	/	/	/	53.3*
Cc1ccc(NCc2n[nH]c(=S)n2-c2ccccc2)cc1	7.1	0.7	1.6	-1.6	0.8
COCCNC(=O)CN1C(=O)NC2(CCCCCC2)C1=O	3.5	0.1	0.6	-3.6	-6.7
CC(=O)C1=C(C)NC(SCC(=O)c2ccc(F)cc2)=C(C#N)C1c1ccco1 (centres undefined)	8.4	1.9	3.6	-7.8	50.9*
COc1ccc(-c2cc(C(=O)NNC(=O)c3csc(N4CCOCC4)n3)c3ccccc3n2)cc1OC	13.9	1.4	-0.2	-3.6	57.9*
Cc1ccccc1N=C1SC(CC(=O)Nc2ccc3ccccc3c2)C(=O)N1Cc1ccccn1 (centres undefined)	9.8	3.5	3.5	-8.8	50.6*
NNC(=O)CNC(c1ccccc1)c1cc(Br)ccc1NC(=O)c1ccccc1Br (centres undefined)	1.8	-0.6	-1.4	-14.7	52.9*
Cc1ccc(C=Nc2cccnc2N)cc1	/	2.1	1.0	-4.9	/
COC(=O)c1cc2c(C)c(C)c3ccccn3c-2c1C(=O)OC	17.2	0.6	-1.7	-19.3	62.7*
CCC(=O)Nc1ccccc1Nc1cc(C#N)c(C#N)cc1[N+](=O)[O-]	14.4	0.4	0.8	0.4	5.2
N=c1n(Cc2ccccc2)c2ccccc2n1CC(O)COc1ccccc1 (centres undefined)	13.0	6.9	9.1	-5.2	-4.2
Cc1cc(NCCc2ccccc2F)n2ncnc2n1	37.6*	4.1	1.2	-3.3	8.5
CC(=O)c1cccc(NC(=O)c2ccc(N(Cc3ccc(C)cc3)S(C)(=O)=O)cc2)c1	23.2	9.1	12.3	-12.2	38.8
CN1CCN(S(=O)(=O)c2ccc(Cl)c(C(F)(F)F)c2)CC1	2.0	/	/	/	0.2
CC(C)C(=O)Nc1ccc(C(=O)N/N=C/c2cc(Br)cc(Br)c2O)cc1	-1.1	0.9	0.0	-9.7	6.1
CCN(CC)c1ccc(/C=C(/C#N)c2nc3ccc(C)cc3[nH]2)c(OC(C)C)c1	41.2*	49.8*	69.0*	-14.1	72.6*
Cc1ccccc1Cn1cc(NC(=O)c2noc3c2CC(C(C)(C)C)CC3)cn1 (centres undefined)	38.6*	-0.1	0.7	-5.7	62.8*
COc1cc2ccc(-c3ccc4ccccc4n3)cc2cc1OC	10.2	/	/	/	58.4*
COc1cccc(Nc2nc(C(N)CCc3ccccc3)cs2)n1 (centres undefined)	45.0*	/	/	/	22.4
O=S(=O)(c1cccc(-c2csc(N/N=C/c3ccco3)n2)c1)N1CCOCC1	11.8	0.6	0.3	0.0	60.4*
CN[C@@H]1CC[C@H](c2ccc(Cl)c(Cl)c2)c2ccccc21	44.6*	/	/	/	5.8
SMILES	TAAR1 ag	V1aR counter	OXTR agonist	OXTR potentiate	TAAR1 antagonist
CC(=O)c1cccc(NC(=O)COC(=O)c2cccc(N3C(=O)c4ccccc4C3=O)c2)c1	18.2	3.7	2.4	-13.1	48.9*
Cc1c(NS(=O)(=O)c2ccc(Cl)c(C(=O)OC(C)C(=O)NCc3ccco3)c2)c(=O)n(-c2ccccc2)n1C (centres undefined)	16.1	-0.1	-1.2	-26.3	-1.8
Cc1noc(NS(=O)(=O)c2ccc(NC(=O)c3ccccc3NS(=O)(=O)c3ccc(F)c(F)c3)cc2)c1C	11.7	/	/	/	1.3
C[N+](C)(CCOc1ccccc1)Cc1ccccc1	8.4	/	/	/	-13.5
C[C@@H](C(=O)NC1CCCCC1)N1C(=O)N2CCc3c([nH]c4ccccc34)[C@@]2(C)C1=O	1.4	-1.1	-0.7	0.1	8.9
COC(=O)c1c(-c2ccc(OC)cc2)c2c(c3c4cc(F)ccc4n(S(=O)(=O)c4ccc(C)cc4)c13)C(=O)N(C)C2	-0.9	/	/	/	-12.6
CCOc1cc(/C=C2\NC(=S)N(c3c(C)n(C)n(-c4ccccc4)c3=O)C2=O)ccc1O	5.9	1.8	0.9	-6.5	-18.3
Cc1[nH]c2ccccc2c1C(c1ccccn1)N1CCCC1 (centres undefined)	0.0	-0.1	0.5	0.1	12.8
Cc1ccccc1NS(=O)(=O)c1ccc(NC(=O)c2ccco2)cc1	11.5	5.0	5.5	-11.6	10.9
COc1cc2oc3ccc(C#Cc4ccccn4)cc3c(=O)c2cc1OC	10.3	0.6	0.4	-5.6	5.3
O=C(Nc1ccccc1)Nc1ccccc1	39.3*	/	/	/	18.9
Nc1ccccc1SC1CC(=O)N(c2ccc(Cl)c(Cl)c2)C1=O (centres undefined)	18.9	12.4	14.0	-21.8	59.0*
Cc1ccc(C)c(NC(=S)N2CCC(c3nc4ccccc4s3)CC2)c1	0.2	0.5	0.3	-16.5	2.1
COc1ccc(NC(=O)c2cc(-c3cc(F)ccc3OC)n[nH]2)c(OC)c1	7.1	/	/	/	49.8*
CCOc1ccc(S(=O)(=O)N2CCOCC2)cc1NC(=O)c1ccc(N2CCCC2=O)cc1	1.7	-0.9	-0.3	-5.8	-14.2
Cc1ccc(SCc2nc(-c3ccccc3)no2)cc1	28.6	0.2	-1.1	-4.9	24.5
COc1ccc(-c2cc(C(=O)N(C)Cc3nc4ccccc4c(=O)[nH]3)c3ccccc3n2)cc1OC	11.3	10.8	-1.1	-1.2	59.0*
Cc1ccc(Cl)cc1N1CCN(C(=O)c2cc3c(=O)[nH]c4ccccc4c3n2C)CC1	19.4	8.6	14.3	-12.9	50.9*
Cc1ncc(CO)c2c1Oc1nc(-c3ccccc3F)nc(SCC(=O)N(C)c3ccccc3)c1C2	/	0.6	-0.3	-14.1	/
Cc1ccc(S(=O)(=O)CCC(=O)NCCN2C(=O)S/C(=C\c3ccccc3)C2=O)cc1	15.9	11.2	9.2	-11.4	54.6*
COc1ccc(C(C(O)C(=O)c2c[nH]c3ccccc23)N2CCN(c3ccc(OC)cc3)CC2)cc1 (centres undefined)	38.5*	5.8	10.2	-12.3	8.7
